From ChEMBL document CHEMBL3769392, “Synthesis, antiproliferative activities, and computational evaluation of novel isocoumarin and 3,4-dihydroisocoumarin derivatives” (Eur J Med Chem, 2016)
≈ marks a conversion by molar mass, not a printed value.

Columns and labels:
HaCaT [1] = assay: Selectivity index, ratio of GI50 for human HaCaT cells to GI50 for human NCI-ADR-RES cells; type: functional
HaCaT [2] = assay: Selectivity index, ratio of GI50 for human HaCaT cells to GI50 for human MCF7 cells; type: functional
[3] = Antiproliferative activity against human PC3 cells after 48 hrs by SRB assay; type: functional; details: PC-3, 48 h
Method in brief: (§1)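 Cells kept in RPMI 1640 with 5% FBS and 1% penicillin/streptomycin at 37 °C, 5% CO2, and used at passages 5–12. Seeded at 3 to 5 x 10^4 cells/mL and exposed 48 h to 0.25, 2.5, 25 and 250 µg/mL in DMSO/RPMI (final DMSO ≤ 0.25%). Doxorubicin 0.025–25 µg/mL served as positive control. Fixed with 50% TCA at T0 and at endpoint, SRB protein read at 540 nm. Growth was T0-corrected and GI50 taken by non-linear regression.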

MCF7 = assay: Antiproliferative activity against human MCF7 cells after 48 hrs by SRB assay; type: functional; details: MCF7, 48 h; method in brief: as §1
[4] = Antiproliferative activity against human NCI-ADR-RES cells after 48 hrs by SRB assay; type: functional; method in brief: as §1
HT-29 = assay: Antiproliferative activity against human HT-29 cells after 48 hrs by SRB assay; type: functional; details: HT-29, 48 h; method in brief: as §1
[5] = Cytotoxicity against human HaCaT cells after 48 hrs by SRB assay; type: cell-based; method in brief: as §1
HaCaT [6] = assay: Selectivity index, ratio of GI50 for human HaCaT cells to GI50 for human PC3 cells; type: functional
786-0 = assay: Antiproliferative activity against human 786-0 cells after 48 hrs by SRB assay; type: functional; details: 786-0, 48 h; method in brief: as §1
NCI-H460 [7] = assay: Antiproliferative activity against human NCI-H460 cells after 48 hrs by SRB assay; type: functional; details: NCI-H460, 48 h; method in brief: as §1
U-251 = assay: Antiproliferative activity against human U251 cells after 48 hrs by SRB assay; type: functional; details: U-251, 48 h; method in brief: as §1
HaCaT [8] = assay: Selectivity index, ratio of GI50 for human HaCaT cells to GI50 for human HT-29 cells; type: functional
NCI-H460 [9] = assay: Selectivity index, ratio of GI50 for human HaCaT cells to GI50 for human NCI-H460 cells; type: functional
HaCaT [10] = assay: Selectivity index, ratio of GI50 for human HaCaT cells to GI50 for human U251 cells; type: functional
HaCaT [11] = assay: Selectivity index, ratio of GI50 for human HaCaT cells to GI50 for human 786-0 cells; type: functional

| SMILES | RatioGI50 (HaCaT [1]) | RatioGI50 (HaCaT [2]) | GI50 [3] [µg/mL] | GI50 (MCF7) [µg/mL] | GI50 [4] [µg/mL] | GI50 (HT-29) [µg/mL] | GI50 at 48 h [5] [µg/mL] | RatioGI50 (HaCaT [6]) | GI50 (786-0) [µg/mL] | GI50 (NCI-H460 [7]) [µg/mL] | GI50 (U-251) [µg/mL] | RatioGI50 (HaCaT [8]) | RatioGI50 (NCI-H460 [9]) | RatioGI50 (HaCaT [10]) | RatioGI50 (HaCaT [11]) |
| --- | --- | --- | --- | --- | --- | --- | --- | --- | --- | --- | --- | --- | --- | --- | --- |
| COc1ccc2c(c1)C(=O)OC(CCCSc1nnnn1-c1ccccc1)C2 (racemic) | >1.89 | >13.44 | 45.1 (≈ 114 µM) | 18.6 (≈ 46.9 µM) | 132 (≈ 333 µM) | 13.7 (≈ 34.6 µM) | ≥ 250 | >5.54 | ≥ 250 | ≥ 250 | ≥ 250 | >18.25 | – | – | – |
| COc1ccc2c(c1)C(=O)OC(CCCn1nnnc1-c1ccccc1)C2 (racemic) | >1.76 | >8.87 | 23.9 (≈ 65.6 µM) | 28.2 (≈ 77.4 µM) | 142 (≈ 390 µM) | 31.2 (≈ 85.6 µM) | ≥ 250 | > 10.5 | ≥ 250 | 211 (≈ 578 µM) | 226 (≈ 621 µM) | >8.01 | >1.19 | >2.29 | – |
| COc1cccc2c1C(=O)c1c(O)c3c(c(O)c1C2=O)C[C@@](O)(C(=O)CO)C[C@@H]3O[C@H]1C[C@H](N)[C@H](O)[C@H](C)O1 [DOXORUBICIN] | – | – | 0.085 (≈ 0.156 µM) | < 0.025 | 0.14 (≈ 0.258 µM) | 0.13 (≈ 0.239 µM) | < 0.025 | – | 0.025 (≈ 0.046 µM) | < 0.025 | < 0.025 | – | – | – | – |
| CCCCCOCCCC1Cc2ccc(OC)cc2C(=O)O1 (racemic) | 0.76 | 1 | 29.5 (≈ 96.3 µM) | 32.3 (≈ 105 µM) | 42.3 (≈ 138 µM) | 43.5 (≈ 142 µM) | 32.3 (≈ 105 µM) | 1.09 | 31.9 (≈ 104 µM) | 33.7 (≈ 110 µM) | 32.2 (≈ 105 µM) | 0.74 | 0.96 | 1 | 1.01 |
| COc1ccc2cc(CCCSc3nnnn3-c3ccccc3)oc(=O)c2c1 | – | >5.47 | 144 (≈ 366 µM) | 45.7 (≈ 116 µM) | ≥ 250 | ≥ 250 | ≥ 250 | >1.73 | 51.1 (≈ 130 µM) | ≥ 250 | 43.3 (≈ 110 µM) | – | – | >5.77 | >4.89 |
| CCCCCOCCCc1cc2ccc(OC)cc2c(=O)o1 | 0.74 | 0.92 | 8 (≈ 26.3 µM) | 6 (≈ 19.7 µM) | 7.4 (≈ 24.3 µM) | 28.3 (≈ 93 µM) | 5.5 (≈ 18.1 µM) | 0.69 | 25.5 (≈ 83.8 µM) | 32 (≈ 105 µM) | 19.4 (≈ 63.7 µM) | 0.19 | 0.17 | 0.28 | 0.22 |
| COc1ccc2c(c1)C(=O)OC(CCCO)C2 (racemic) | 1.4 | 1.12 | 70.7 (≈ 299 µM) | 80.8 (≈ 342 µM) | 93.3 (≈ 395 µM) | 132 (≈ 559 µM) | 130 (≈ 551 µM) | 1.84 | 102 (≈ 430 µM) | 136 (≈ 574 µM) | 135 (≈ 571 µM) | 0.99 | 0.96 | 0.97 | 1.28 |
| COc1ccc2cc(CCCO)oc(=O)c2c1 | 1.03 | 1.12 | 25.9 (≈ 111 µM) | 25.8 (≈ 110 µM) | 28.1 (≈ 120 µM) | 29.1 (≈ 124 µM) | 29 (≈ 124 µM) | 1.12 | 26.9 (≈ 115 µM) | 29.1 (≈ 124 µM) | 28.9 (≈ 123 µM) | 1 | 1 | 1 | 1.08 |
| COc1ccc2cc(CCCOCCCc3cccnc3)oc(=O)c2c1 | 1.4 | 1.13 | 26.3 (≈ 74.4 µM) | 23.8 (≈ 67.3 µM) | 19.3 (≈ 54.6 µM) | 25 (≈ 70.7 µM) | 27 (≈ 76.4 µM) | 1.03 | 28.7 (≈ 81.2 µM) | 25.2 (≈ 71.3 µM) | 26.3 (≈ 74.4 µM) | 1.08 | 1.07 | 1.03 | 0.94 |
| O=C1OC(CO)Cc2ccccc21 (racemic) | – | >378.79 | ≥ 250 | 0.66 (≈ 3.7 µM) | ≥ 250 | ≥ 250 | ≥ 250 | – | ≥ 250 | ≥ 250 | ≥ 250 | – | – | – | – |
| O=c1oc(CO)cc2ccccc12 | – | 2.49 | 118 (≈ 669 µM) | 89.3 (≈ 507 µM) | ≥ 250 | 168 (≈ 956 µM) | 222 (≈ 1260 µM) | 1.88 | ≥ 250 | ≥ 250 | ≥ 250 | 1.32 | – | – | – |
| COc1ccc2c(c1)C(=O)OC(CO)C2 (racemic) | – | >1 | 175 (≈ 842 µM) | 250 (≈ 1200 µM) | ≥ 250 | ≥ 250 | ≥ 250 | >1.43 | ≥ 250 | ≥ 250 | ≥ 250 | – | – | – | – |
| COc1ccc2cc(CO)oc(=O)c2c1 | 0.84 | 4.12 | 49.2 (≈ 239 µM) | 32.6 (≈ 158 µM) | 160 (≈ 778 µM) | 80.3 (≈ 389 µM) | 134 (≈ 652 µM) | 2.73 | 37.6 (≈ 182 µM) | 93.2 (≈ 452 µM) | 167 (≈ 811 µM) | 1.67 | 1.44 | 0.8 | 3.57 |
| COc1ccc2cc(COCCCc3cccnc3)oc(=O)c2c1 | 0.94 | 0.99 | 25 (≈ 76.8 µM) | 26.5 (≈ 81.4 µM) | 28 (≈ 86.1 µM) | 25.8 (≈ 79.3 µM) | 26.2 (≈ 80.5 µM) | 1.05 | 28.6 (≈ 87.9 µM) | 29.6 (≈ 91 µM) | 28.5 (≈ 87.6 µM) | 1.02 | 0.89 | 0.92 | 0.92 |
| COc1ccc2cc(CCCn3nnnc3-c3ccccc3)oc(=O)c2c1 | – | >3.32 | 180 (≈ 496 µM) | 75.2 (≈ 208 µM) | ≥ 250 | ≥ 250 | ≥ 250 | >1.39 | 224 (≈ 619 µM) | ≥ 250 | 67.4 (≈ 186 µM) | – | – | >3.71 | >1.12 |
